Screening results (PubChem BioAssay)
DNA FID counter = fluorescent intercalator displacement, NS3 helicase counter-screen | DNA fluorescent intercalator displacement, fluorescence | inhibition, % at 7.9 µM | actives 0.17% (n = 290,000); in the data active means inhibition above about 37%;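 further: higher means more ethidium bromide displaced from hairpin DNA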
MLLE-PAM2 inh = blocks PAM2 peptide binding to the PABP1 MLLE domain; inhibition, % at 20 µM; actives 0.36% (n = 360,000); P11940; AID 588489; GST-MLLE / FITC-PAM2 fluorescence polarization; in the data active means inhibition above about 35%, passing the limit was not always enough
PABP FP inh = blocks human PABP binding to poly(A) RNA. P11940. fluorescence polarization. inhibition, % at 35 µM. actives 1% (n = 290,000). AID 2014;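 further: calls also rest on retests at 20 µM and on dose response follow-up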
HCV core dimer = HCV core protein dimerization inhibition; TR-FRET GST/Flag-core106 dimerization, 1536-well; inhibition, % at 5 µM; actives 0.33% (n = 300,000); AID 1899;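 active means inhibition above the mean of all tested compounds plus 3 SD, set per screening campaign, cut at about 45% in these data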
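Assay system: tagged HCV core106 pair (GST and Flag); medium: KF-containing HEPES buffer, pH 7.45, DTT, CHAPS, BSA; also added: Eu donor and XL665 acceptor anti-tag antibodies; dosing: 5 µM single dose; timing: compound-protein-antibody incubation 4 h at 22.5 °C; signal: TR-FRET 671 and 617 nm emission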
NS3 helicase inh = blocks Hepatitis C virus NS3 helicase unwinding; actives 0.56% (n = 290,000); inhibition, % at 10.9 µM; AID 1800; NS3 helicase DNA unwinding, Cy5 molecular beacon fluorescence;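 active means inhibition above the mean of all tested compounds plus 3 SD, set per campaign, cut at about 35% in these data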
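Measured by: Cy5 fluorescence, 0 and 60 min reads / Assay system: NS3 helicase fragment of HCV / Control set: low DMSO, high thioflavine S at 110 µM / Times: 1 h reaction at 25 °C, ATP-initiated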
eIF4H FP inh = inhibitors of RNA binding by human eIF4H. eIF4H fluorescence polarization binding assay. actives 0.94% (n = 290,000). AID 2012. inhibition, % at 35 µM;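 further: calls also rest on retests at 20 µM and on dose response follow-up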
Each line names hits and unclear results; the compound was inactive in the other large screens. Most compounds without a hit are left out; they make up all but 2% or so of the library. Unless noted, how the calls were made is not given here.

CCCCCn1c(N)c(-c2nc3ccccc3o2)c2c([N+](=O)[O-])nn(C)c(=O)c21	eIF4H FP inh 74.2
COc1ccc(N=C2NC(=O)/C(=C/C=C/c3ccccc3)S2)cc1	none
CC(C)(C)c1ccc(C(=O)CC(Sc2ccc(Cl)cc2)C(=O)O)cc1 (stereo unspecified)	MLLE-PAM2 inh 46
CC(C)c1ccccc1-n1c(SCc2cc(=O)oc3ccc4ccccc4c23)nnc1-c1cccnc1	PABP FP inh active, eIF4H FP inh 58.5
Cc1cccn2c(=O)c(C=O)c(N3CCCCC3)nc12	none
C#CCOCCOCCOCCNc1nc(N2CCN(C(=O)[C@H](CCCCN)n3cc([C@@H](N)[C@H](C)CC)nn3)CC2)nc(N2CCN(C(=O)[C@H](CCCCN)n3cc([C@@H](N)CC(N)=O)nn3)CC2)n1	none (no result: DNA FID counter, PABP FP inh, HCV core dimer, NS3 helicase inh, eIF4H FP inh)
COc1cccc(C(C(=O)NC(C)(C)C)N(C(=O)CCC(=O)Nc2cc(C)on2)c2ccc3c(c2)OCCO3)c1OC (stereo unspecified)	none
C#CCOCCOCCOCCNc1nc(N2CCN(C(=O)[C@H]([C@@H](C)CC)n3cc([C@@H](N)Cc4ccc(O)cc4)nn3)CC2)nc(N2CCN(C(=O)[C@H](Cc3ccc(O)cc3)n3cc([C@@H](N)C(C)CC)nn3)CC2)n1 (stereo partly specified)	DNA FID counter 44.5
O=C(COc1ccc(Cl)cc1Cl)Nn1c(=S)[nH]c2ncccc2c1=O	MLLE-PAM2 inh 46.3
O=c1cc(O)n(C2CCCCCC2)c(=O)[nH]1	PABP FP inh 17
O=C1C(NS(=O)(=O)c2ccccc2)=C(N2CCN(c3ccc(F)cc3)CC2)C(=O)c2ccccc21	none
CCCn1c(SCC(=O)NC(=O)NCc2ccccc2)n[nH]c1=O	none (no result: DNA FID counter, PABP FP inh, HCV core dimer, NS3 helicase inh, eIF4H FP inh)
Cc1ccc2c(c1)N(CC(=O)Nc1ncccc1C)C(=O)C(C(C)C)O2 (stereo unspecified)	none
Cc1ccc(C(=O)O)cc1-c1ccc(C=C2C(=O)c3ccccc3C2=O)o1	none
Cc1cc2c(cc1C)NC(=O)C(C)CN2 (stereo unspecified)	none (no result: DNA FID counter, PABP FP inh, HCV core dimer, NS3 helicase inh, eIF4H FP inh)
Cc1ccccc1NC(=O)CSc1ccsc1[N+](=O)[O-]	PABP FP inh 32, eIF4H FP inh inconclusive
Cc1ccc(-n2nc3cc(C)c(NC(=S)NC(=O)/C=C/c4ccco4)cc3n2)cc1	PABP FP inh 0.3, eIF4H FP inh 68
CCOc1ccc(S(=O)(=O)NCC2(N3CCCCC3)CCCCC2)cc1	none (no result: DNA FID counter, PABP FP inh, HCV core dimer, NS3 helicase inh, eIF4H FP inh)
O=C(Nc1ccccc1N1CCOCC1)c1ccc([N+](=O)[O-])s1	none (no result: DNA FID counter, PABP FP inh, HCV core dimer, NS3 helicase inh, eIF4H FP inh)
CC(NC(=O)CN1C(=O)NC2(CCCCCC2)C1=O)c1ccccc1 (stereo unspecified)	none (no result: DNA FID counter, PABP FP inh, HCV core dimer, NS3 helicase inh, eIF4H FP inh)
CC[C@]1(C(=O)OC)[C@H]2C(=O)N(Cc3ccccc3)C(=O)[C@H]2[C@H]2CN=C(SCC(=O)c3ccccc3)N21	MLLE-PAM2 inh 37.8 (no result: DNA FID counter, PABP FP inh, HCV core dimer, NS3 helicase inh, eIF4H FP inh)
CCn1c(SCC(=O)NC(=O)NCc2ccco2)nc2sc(C)c(C)c2c1=O	PABP FP inh 50, HCV core dimer 51, eIF4H FP inh 82
O=C(NC(=S)Nc1ccc(NC(=O)c2cccs2)cc1)c1cc2ccccc2o1	PABP FP inh 25, eIF4H FP inh 96
CN(C)CCCN(C(=O)c1ccc(C(=O)c2ccccc2)cc1)c1nc2cc3c(cc2s1)OCO3	DNA FID counter 44
O=C(COc1ccccc1Cl)Nc1ccc(N2CCN(C(=O)c3ccccc3)CC2)cc1	none
S=C(Nc1ccc(Cl)cc1)c1sc(N2CCCCC2)nc1N1CCOCC1	PABP FP inh active, eIF4H FP inh 79
Cc1ccc(Sc2cnc(N)nc2C)cc1	PABP FP inh 62, eIF4H FP inh active
O=C(Cn1c2ccccc2c(=O)c2ccccc21)N/N=C/c1ccc(N2CCCC2)c([N+](=O)[O-])c1	HCV core dimer 51
CCCCCCn1c(CN2CCC(C)CC2)nc2c1c(=O)n(C)c(=O)n2C	none
Cc1ccc(/C=[N+](/C)[O-])cc1	PABP FP inh inconclusive
CCOC(=O)C(C)N1C(=O)S/C(=C\c2ccc(-c3ccccc3C(=O)O)o2)C1=O (stereo unspecified)	PABP FP inh 71.6, eIF4H FP inh 101.1
CCCCN(CC)CCNC(=O)CCC(=O)Nc1ccc2nc(N3CCN(C)CC3)cc(C)c2c1	DNA FID counter 41.1
O=C(CSc1ccccc1C(=O)O)NC1CCCCCCC1	none
CN(C)C1=C(Cl)C(=O)N(c2ccc(Cl)c(Cl)c2)C1=O	PABP FP inh 5.8
Cc1nn(-c2ccccc2)c(Cl)c1/C=N/NC(=O)c1[nH]ncc1Br	none
COc1ccc2c(c1)n([O-])c1c([n+]2=O)CCC1	none (no result: MLLE-PAM2 inh)
CCc1nnc(NC(=O)C2Cc3ccccc3CN2S(=O)(=O)c2cccs2)s1 (stereo unspecified)	HCV core dimer 59.2
COCCN1C(=O)c2ccccc2C1c1nc2ccccc2[nH]1 (stereo unspecified)	none (no result: DNA FID counter, PABP FP inh, HCV core dimer, NS3 helicase inh, eIF4H FP inh)
O=C1/C(=C/c2ccc3c(c2)OCO3)Oc2cc(OCC(=O)N3CCC[C@H]3C(=O)O)ccc21	none
C#CCOCCOCCOCCNc1nc(N2CCN(C(=O)[C@H](CCCCN)n3cc([C@@H](N)C(C)CC)nn3)CC2)nc(N2CCN(C(=O)[C@H](CCCCN)n3cc([C@@H](N)CC(C)C)nn3)CC2)n1 (stereo partly specified)	DNA FID counter 62
